# Activity calls are given as the source filed them. No cut-off for these calls is given here.
# Assays:
# [1] = Antioxidant activity assessed as superoxide radical scavenging activity; type: functional
# How it was run: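 Non-cellular assay; superoxide generated by oxidation of 50 µM hypoxanthine with 12 mU xanthine oxidase. Scavenging followed as the rate of nitroblue tetrazolium reduction to formazan. SC50 taken from dose-dependent curves of serial dilutions; superoxide dismutase as standard inhibitor.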
# RAW264.7 [2] = assay: Effect on inflammatory mediators in mouse RAW264.7 cells assessed as TNF-alpha accumulation at 20% IC50 after 24 hrs by ELISA; type: functional
# RAW264.7 [3] = assay: Effect on inflammatory mediators in LPS-stimulated mouse RAW264.7 cells assessed as COX-2 accumulation at 20% IC50 after 24 hrs by dot immunoblotting; type: functional
# How it was run: (§1)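 20 µg lysate protein dot-blotted, probed with anti-mouse COX-2 or 5-LO, detected by HRP/OPD and normalised to β-actin.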
# RAW264.7 [4] = assay: Effect on inflammatory mediators in mouse RAW264.7 cells assessed as nitrite accumulation at 20% IC50 after 24 hrs by Griess assay; type: functional
# RAW264.7 [5] = assay: Effect on inflammatory mediators in LPS-stimulated mouse RAW264.7 cells assessed as PGE2 accumulation at 20% IC50 after 24 hrs by ELISA; type: functional
# RAW264.7 [6] = assay: Effect on inflammatory mediators in mouse RAW264.7 cells assessed as COX-2 accumulation at 20% IC50 after 24 hrs by dot immunoblotting; type: functional; how it was run: as §1
# RAW264.7 [7] = assay: Effect on mouse RAW264.7 cell function assessed as FITC-LPS binding to macrophage after 15 mins by fluorimetry; type: functional, cell-based
# How it was run: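 5×10^5 RAW 264.7 cells pre-incubated 15 min at 37 °C with compound in RPMI-1640 plus 10% FBS as the CD14/LBP source. FITC-LPS (200 ng/ml) then added for 1 h. After PBS wash, fluorescence read at ex 485/em 530 nm and median fluorescence intensity reported.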
# RAW264.7 [8] = assay: Effect on inflammatory mediators in LPS-stimulated mouse RAW264.7 cells assessed as 5-LO accumulation at 20% IC50 after 24 hrs by dot immunoblotting; type: functional; how it was run: as §1
# RAW264.7 [9] = assay: Effect on inflammatory mediators in LPS-stimulated mouse RAW264.7 cells assessed as nitrite accumulation at 20% IC50 after 24 hrs by Griess assay; type: functional
# [10] = Peroxyl radical scavenging activity assessed as trolox equivalents at 1 uM by ORAC assay
# How it was run: (§2)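 β-Phycoerythrin fluorescence decay followed kinetically for 2 h at 37 °C with 1 µM compound, against peroxyl and hydroxyl radicals. One ORAC unit = net protection given by 1.0 µM Trolox.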
# RAW264.7 [11] = assay: Cytotoxicity against mouse RAW264.7 cells assessed as cell viability after 24 hrs by MTT assay; type: cell-based; settings: RAW264.7, 24 h, in the assay text read “MTT assay” for “ultra gel clot assay”
# How it was run: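 RAW 264.7 macrophages (5×10^4 cells/well) exposed 24 h at 37 °C to a range of compound concentrations, then read by MTT reduction to formazan, solubilised in acidic isopropanol. Viability expressed as mean % of untreated cells (n = 4); 1000 U/ml M-CSF as positive control. IC50 derived.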
# [12] = Hydroxyl radical scavenging activity assessed as trolox equivalents at 1 uM by ORAC assay; type: functional; how it was run: as §2
# RAW264.7 [13] = assay: Effect on inflammatory mediators in mouse RAW264.7 cells assessed as PGE2 accumulation at 20% IC50 after 24 hrs by ELISA; type: functional
# RAW264.7 [14] = assay: Effect on inflammatory mediators in mouse RAW264.7 cells assessed as 5-LO accumulation at 20% IC50 after 24 hrs by dot immunoblotting; type: functional; how it was run: as §1
# RAW264.7 [15] = assay: Effect on inflammatory mediators in LPS-stimulated mouse RAW264.7 cells assessed as TNF-alpha accumulation at 20% IC50 after 24 hrs by ELISA; type: functional
# RAW264.7 [16] = assay: Induction of phagocytosis in mouse RAW264.7 cells assessed as phagocytic activity against FITC-zymosan after 1 hr by fluorimetry; type: functional, cell-based
# How it was run: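 Cells at 1×10^5/well in phenol red-free RPMI-1640 rested 24 h, then given compound for 1 h. FITC-zymosan added for a further 1 h; cells washed three times and lysed with Triton X-100. Fluorescence read at 485/530 nm and expressed relative to untreated cells (100%).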
# RAW264.7 [17] = assay: Effect on inflammatory mediators in LPS-stimulated mouse RAW264.7 cells assessed as nitrite accumulation at 20 uM after 24 hrs by Griess assay; type: functional
# How it was run: (§3)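 Cells in phenol red-free RPMI-1640 with 10% FBS treated 24 h with 20 µM compound, with or without LPS (1 µg/ml). Supernatant mixed 1:1 with Griess reagent for 10 min, A550 read against a sodium nitrite standard curve, then normalised to BCA protein.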
# RAW264.7 [18] = assay: Effect on inflammatory mediators in LPS-stimulated mouse RAW264.7 cells assessed as PGE2 accumulation at 20 uM after 24 hrs by ELISA; type: functional
# How it was run: (§4)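 RAW 264.7 given 20 µM compound for 24 h, alone or together with LPS at 1 µg/ml. TNF-α and PGE2 in harvested supernatants quantified with commercial ELISA kits per manufacturer; four repeats, means reported.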
# RAW264.7 [19] = assay: Effect on inflammatory mediators in mouse RAW264.7 cells assessed as 5-LO accumulation at 20 uM after 24 hrs by dot immunoblotting; type: functional
# How it was run: (§5)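 Cells treated 24 h with 20 µM compound, with or without LPS (1 µg/ml). 20 µg soluble lysate protein dot-blotted onto nitrocellulose and probed with rabbit anti-mouse COX-2 or 5-LO, HRP anti-rabbit secondary and OPD colour. Intensity normalised to β-actin dots; four repeats.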
# RAW264.7 [20] = assay: Effect on inflammatory mediators in LPS-stimulated mouse RAW264.7 cells assessed as COX-2 accumulation at 20 uM after 24 hrs by dot immunoblotting; type: functional; how it was run: as §5
# RAW264.7 [21] = assay: Effect on inflammatory mediators in mouse RAW264.7 cells assessed as nitrite accumulation at 20 uM after 24 hrs by Griess assay; type: functional; how it was run: as §3
# RAW264.7 [22] = assay: Effect on inflammatory mediators in mouse RAW264.7 cells assessed as COX-2 accumulation at 20 uM after 24 hrs by dot immunoblotting; type: functional; how it was run: as §5
# RAW264.7 [23] = assay: Effect on inflammatory mediators in mouse RAW264.7 cells assessed as TNF-alpha accumulation at 20 uM after 24 hrs by ELISA; type: functional; how it was run: as §4
# RAW264.7 [24] = assay: Effect on inflammatory mediators in mouse RAW264.7 cells assessed as PGE2 accumulation at 20 uM after 24 hrs by ELISA; type: functional; how it was run: as §4
# RAW264.7 [25] = assay: Effect on inflammatory mediators in LPS-stimulated mouse RAW264.7 cells assessed as TNF-alpha accumulation at 20 uM after 24 hrs by ELISA; type: functional; how it was run: as §4
# RAW264.7 [26] = assay: Effect on inflammatory mediators in LPS-stimulated mouse RAW264.7 cells assessed as 5-LO accumulation at 20 uM after 24 hrs by dot immunoblotting; type: functional; how it was run: as §5
Compound,SC50 [1],Activity (RAW264.7 [2]),Activity (RAW264.7 [3]),Activity (RAW264.7 [4]),Activity (RAW264.7 [5]),Activity (RAW264.7 [6]),Activity (RAW264.7 [7]),Activity (RAW264.7 [8]),Activity (RAW264.7 [9]),Activity [10],IC50 (RAW264.7 [11]),Activity [12],Activity (RAW264.7 [13]),Activity (RAW264.7 [14]),Activity (RAW264.7 [15]),Activity (RAW264.7 [16]),Activity (RAW264.7 [19]),Activity (RAW264.7 [20]),Activity (RAW264.7 [22]),Activity (RAW264.7 [26]),other results
CCOC(=O)COc1nc(-c2ccc3c(c2)CCCC3)cc(-c2ccc(C(C)C)cc2)c1C#N,81.4 µg/mL,72.45 pg,31.3%,3.19 nmol,2870.5 pg,18.7%,Active,38.7%,110.54 nmol,2.36,> 50 µM,1.05,50.5 pg,11.9%,2810.66 pg,Active,–,–,–,–,–
CC(C)c1ccc(-c2cc(-c3ccc4c(c3)CCCC4)[nH]c(=O)c2C#N)cc1,85.4 µg/mL,–,–,–,–,–,Active,–,–,0.75,> 100 µM,0.92,–,–,–,Active,20.3%,42.7%,21.4%,25.1%,Activity (RAW264.7 [17]): 32.55 nmol; Activity (RAW264.7 [18]): 2105.3 pg; Activity (RAW264.7 [21]): 8.51 nmol; Activity (RAW264.7 [23]): 91.67 pg; Activity (RAW264.7 [24]): 40.13 pg; Activity (RAW264.7 [25]): 1255.6 pg
CC(C)c1ccc(-c2cc(-c3ccc4c(c3)CCCC4)nc(Cl)c2C#N)cc1,> 100 µg/mL,350.05 pg,80.1%,439.13 nmol,2870.25 pg,28.7%,inactive,94.6%,611.68 nmol,0.92,8.4 µM,1.1,45.39 pg,29.5%,5110.4 pg,–,29.5%,80.1%,28.7%,94.6%,–
COc1ccc(-c2cc(-c3ccc4c(c3)CCCC4)nc(Cl)c2C#N)cc1OC,87.9 µg/mL,–,–,–,–,–,inactive,–,–,0.61,> 50 µM,0.35,–,–,–,inactive,25.3%,88.7%,36.6%,84.5%,Activity (RAW264.7 [17]): 766.85 nmol; Activity (RAW264.7 [18]): 3325.87 pg; Activity (RAW264.7 [21]): 512.35 nmol; Activity (RAW264.7 [23]): 810.75 pg; Activity (RAW264.7 [24]): 38.33 pg; Activity (RAW264.7 [25]): 5716.66 pg
CC(C)c1ccc(-c2cc(-c3ccc4c(c3)CCCC4)nc(OCC(=O)NCc3ccccc3)c2C#N)cc1,24.6 µg/mL,69.65 pg,20.1%,10.19 nmol,3260.2 pg,20.6%,–,61.7%,32.75 nmol,2.22,9.9 µM,3.44,48.15 pg,21.7%,615.33 pg,Active,–,–,–,–,–

# Reference: ChEMBL document CHEMBL1153793, “New pyridone, thioxopyridine, pyrazolopyridine and pyridine derivatives that modulate inflammatory mediators in stimulated RAW 264.7 murine macrophage” (Eur J Med Chem, 2009)
